{"data": "Experimental data of several laboratories", "organism": "Mycobacterium tuberculosis", "read-out": "microbial growth", "note": "Compare with care: the assays were run in different laboratories."}
{"Structure (SMILES)": "COC(=O)c1cc(-c2cccc(NC(=O)Nc3ccccc3C)c2)on1", "strain": "ATCC27294 H37RV", "time": "7 days", "MIC": "2 µg/mL"}
{"Structure (SMILES)": "O=[N+]([O-])c1cn2c(n1)OC[C@@H](OCc1ccc(N3CCCCC3)nc1)C2", "strain": "H37RV", "MIC": "0.4 to 0.8 µg/mL"}
{"Structure (SMILES)": "COC(=O)c1cc(-c2cccc(NC(=S)Nc3ccc(C#N)cc3)c2)on1", "strain": "ATCC27294 H37RV", "time": "7 days", "MIC": "2 µg/mL"}
{"Structure (SMILES)": "CCCC1CCC2(CC1)SC(C)C(=O)N2NC(=O)c1[nH]c2ccc(Cl)cc2c1-c1ccccc1 (stereo not drawn)", "strain": "ATCC27294 H37RV", "MIC": "1000 µM"}
{"Structure (SMILES)": "O=C(Nc1cccc(-c2cc(C(=O)O)no2)c1)Nc1ccc(Cl)c(Cl)c1", "strain": "ATCC27294 H37RV", "time": "7 days", "MIC": "64 µg/mL"}
{"Structure (SMILES)": "COc1ccc2cc1Oc1cc(ccc1OC)CCC(N[C@H]1CCCc3ccccc31)CCCC2 (stereo partly drawn)", "method": "broth dilution", "strain": "H37RV", "MIC": "> 100 µg/mL"}
{"Structure (SMILES)": "C[C@H]1COC2(CCN(c3nc(=O)c4cc(C(F)(F)F)cc([N+](=O)[O-])c4s3)CC2)O1", "method": "resazurin", "strain": "H37RV", "MIC": "< 0.39 µM"}
{"Structure (SMILES)": "COc1ccc(Cc2c(C)c(C#N)c3[nH]c4ccccc4n3c2=O)cc1", "method": "broth dilution", "strain": "H37RV", "MIC": "0.25 µg/mL"}
{"Structure (SMILES)": "COc1nc2ccc(Br)cc2cc1[C@@H](c1ccccc1)[C@@](O)(CCN(C)C)c1cccc2ccccc12", "method": "resazurin", "strain": "H37RV", "time": "7 days", "MIC": "0.17 µM"}
{"Structure (SMILES)": "O=C(CNS(=O)(=O)c1ccccc1[N+](=O)[O-])N1CCN(C(c2ccc(F)cc2)c2ccc(F)cc2)CC1", "strain": "ATCC27294 H37RV", "MIC": "> 25 µg/mL"}
{"Structure (SMILES)": "Cc1ccc2nc(C)c(C(=O)NCc3cccc(S(F)(F)(F)(F)F)c3)n2c1", "strain": "H37RV", "time": "5 days", "MIC": "0.2 µM"}
{"Structure (SMILES)": "O=C1C(=NNc2nc(-c3ccccc3)cs2)C(N=Cc2ccc(O)c(O)c2)=NN1c1ccccc1", "method": "resazurin", "strain": "H37RV", "MIC": "3.12 µg/mL"}
{"Structure (SMILES)": "CCCC1CCC2(CC1)SCC(=O)N2NC(=O)c1[nH]c2ccc(Cl)cc2c1-c1ccccc1 (stereo not drawn)", "strain": "ATCC27294 H37RV", "MIC": "31 µM"}
{"Structure (SMILES)": "C=CCOc1cc(O)cc(O)c1C(=O)[C@@H](C)CC", "method": "broth dilution", "strain": "H37RV", "MIC": "100 µg/mL"}
{"Structure (SMILES)": "CC(C)[C@H]1CO[C@]23CCN(Cc4ccc(C(F)(F)F)cc4)C[C@H]2CCC(=O)N13", "strain": "H37RV", "time": "7 days", "MIC": "0.16 µM"}
{"Structure (SMILES)": "CO[C@H]1/C=C/O[C@@]2(C)Oc3c(C)c(O)c4c(O)c(c(/C=N/N5CCN(C)CC5)c(O)c4c3C2=O)NC(=O)/C(C)=C\\C=C\\[C@H](C)[C@H](O)[C@@H](C)[C@@H](O)[C@@H](C)[C@H](OC(C)=O)[C@@H]1C", "strain": "H37RV", "time": "5 days", "MIC": "0.012 µM"}
{"Structure (SMILES)": "CCCCCCC/C=C\\[C@H](O)C#CC#C[C@@H](O)CC", "method": "resazurin", "strain": "ATCC35801 ERDMAN", "time": "7 days", "MIC": "49.5 µg/mL"}
{"Structure (SMILES)": "CO[C@H]1/C=C/O[C@@]2(C)Oc3c(C)c(O)c4c(O)c(c(/C=N/N5CCN(C)CC5)c(O)c4c3C2=O)NC(=O)/C(C)=C\\C=C\\[C@H](C)[C@H](O)[C@@H](C)[C@@H](O)[C@@H](C)[C@H](OC(C)=O)[C@@H]1C", "strain": "ATCC27294 H37RV", "time": "7 days", "MIC": "0.03 µg/mL"}
{"Structure (SMILES)": "CC1CCCC2(C1)SCC(=O)N2NC(=O)c1[nH]c2ccc(Cl)cc2c1-c1ccccc1 (stereo not drawn)", "strain": "ATCC27294 H37RV", "MIC": "16 µM"}
{"Structure (SMILES)": "O=C(CNS(=O)(=O)c1ccc([N+](=O)[O-])cc1[N+](=O)[O-])N1CCN(C(c2ccc(F)cc2)c2ccc(F)cc2)CC1", "strain": "ATCC27294 H37RV", "MIC": "25 µg/mL"}
{"Structure (SMILES)": "COc1nc2ccc(Br)cc2cc1[C@@H](c1ccccc1)[C@@](O)(CCN(C)C)c1cccc2ccccc12", "MIC": "0.06 µg/mL"}
{"Structure (SMILES)": "O=C1C(=NNc2nc(-c3ccccc3)cs2)C(N=Cc2ccccc2)=NN1c1ccccc1", "method": "resazurin", "strain": "H37RV", "time": "5 days", "MIC": "13.9 µM"}
{"Structure (SMILES)": "CC(C)CC=CC=CC(=O)NC(CC(N)=O)C(=O)NC1C(=O)NC(c2ccc(O)cc2)C(=O)NC(CCCN)C(=O)NC(C(C)O)C(=O)NC(c2ccc(O)cc2)C(=O)NC(c2ccc(O)cc2)C(=O)NC(C(C)O)C(=O)NC(Cc2ccccc2)C(=O)NC(CCCN)C(=O)NC(c2ccc(OC3OC(CO)C(O)C(O)C3OC3OC(CO)C(O)C(O)C3O)cc2)C(=O)NC(C(C)O)C(=O)NC(c2ccc(O)cc2)C(=O)NCC(=O)NC(CC(C)C)C(=O)NC(C)C(=O)NC(c2ccc(O)c(Cl)c2)C(=O)OC1C(N)=O (stereo not drawn)", "strain": "H37RV", "time": "14 days", "MIC": "6.25 to 12.5 µg/mL"}
{"Structure (SMILES)": "CO[C@H]1/C=C/O[C@@]2(C)Oc3c(C)c(O)c4c(O)c(c(/C=N/N5CCN(C)CC5)c(O)c4c3C2=O)NC(=O)/C(C)=C\\C=C\\[C@H](C)[C@H](O)[C@@H](C)[C@@H](O)[C@@H](C)[C@H](OC(C)=O)[C@@H]1C", "strain": "H37RA", "MIC": "0.008 µg/mL"}
{"Structure (SMILES)": "Cc1ccc(CN2CC[C@]34OC[C@H](C(C)C)N3C(=O)CC[C@@H]4C2)cc1", "strain": "H37RV", "MIC": "1.66 µM"}
{"Structure (SMILES)": "C[C@@H]1CN2c3c(cc4c(N5CC[C@@H](O)C5)noc4c3F)CC3(C(=O)NC(=O)NC3=O)[C@H]2[C@H](C)N1C#N", "strain": "H37RV", "MIC": "7.8 µM"}
{"Structure (SMILES)": "c1ccc(-c2nc3cc(Nc4nccn4-c4cc(NC5CCCC5)ncn4)ccc3[nH]2)cc1", "strain": "W4", "MIC": "> 20 µM"}
{"Structure (SMILES)": "N=C(N)Cc1ccc(NC(=O)c2ccc(C(=O)Nc3ccc(CC(=N)N)cc3)cc2)cc1", "strain": "H37RV", "time": "7 days", "MIC": "1 µg/mL"}
{"Structure (SMILES)": "COC(=O)c1cc(-c2cccc(NC(=S)Nc3cccc(Cl)c3)c2)on1", "strain": "ATCC27294 H37RV", "time": "7 days", "MIC": "4 µg/mL"}
{"Structure (SMILES)": "CC[C@@H](CO)NCCN[C@@H](CC)CO", "strain": "H37RV", "MIC": "5 µg/mL"}
{"Structure (SMILES)": "Cc1ccc(C)n1-c1ccc(-c2nnc(S)s2)cc1", "method": "broth dilution", "strain": "H37RV", "time": "21 days", "MIC": "1 µg/mL"}
{"Structure (SMILES)": "N#Cc1cc(C(F)(F)F)cc2c(=O)nc(N3CCN(CC4COC4)CC3)sc12", "method": "resazurin", "strain": "H37RV", "MIC": "> 2 µM"}
{"Structure (SMILES)": "CO[C@H]1/C=C/O[C@@]2(C)Oc3c(C)c(O)c4c(O)c(c(/C=N/N5CCN(C)CC5)c(O)c4c3C2=O)NC(=O)/C(C)=C\\C=C\\[C@H](C)[C@H](O)[C@@H](C)[C@@H](O)[C@@H](C)[C@H](OC(C)=O)[C@@H]1C", "strain": "ATCC27294 H37RV", "MIC": "< 0.1 µg/mL"}
{"Structure (SMILES)": "CC[C@@H](CO)NCCN[C@@H](CC)CO", "strain": "H37RV", "time": "5 days", "MIC": "6.6 µM"}
{"Structure (SMILES)": "[O-][n+]1ccccc1SSc1cccc[n+]1[O-]", "method": "resazurin", "MIC": "0.23 µM"}
{"Structure (SMILES)": "CC1=NN(CNc2c(O)c(S(=O)(=O)O)cc3ccccc23)C(=O)C1=NNn1c(-c2ccccc2)nc2ccccc2c1=O", "method": "resazurin", "strain": "H37RV", "MIC": "20.9 µM"}
{"Structure (SMILES)": "COC(=O)c1cc(-c2cccc(NC(=O)Nc3cc(Cl)ccc3Cl)c2)on1", "strain": "ATCC27294 H37RV", "time": "7 days", "MIC": "2 µg/mL"}
{"Structure (SMILES)": "CC(=O)O[C@H]1C[C@@]2(C)[C@@H](C[C@@H](O)[C@H]3[C@@]4(C)CC[C@@H](O)[C@@H](C)[C@@H]4CC[C@@]32C)/C1=C(\\CCC=C(C)C)C(=O)O", "method": "resazurin", "strain": "H37RA", "time": "14 days", "MIC": "4 µg/mL"}
{"Structure (SMILES)": "O=C1C(=NNc2nc(-c3ccccc3)cs2)C(N=Cc2ccc([N+](=O)[O-])cc2)=NN1c1ccccc1", "method": "resazurin", "strain": "H37RV", "time": "5 days", "MIC": "50.5 µM"}
{"Structure (SMILES)": "CN(CC[C@H](N)CC(=O)N[C@H]1C=C[C@H](n2ccc(N)nc2=O)O[C@@H]1C(=O)O)C(=N)N", "strain": "H37RA", "MIC": "> 50 µM"}
{"Structure (SMILES)": "CCCCCCC/C=C\\C(O)C#CC#CC(=O)CCOC (stereo not drawn)", "method": "resazurin", "strain": "ATCC35801 ERDMAN", "time": "7 days", "MIC": "> 60 µg/mL"}
{"Structure (SMILES)": "Cc1ccc(C)n1-c1ccc(-c2n[nH]c(=S)[nH]2)cc1", "method": "broth dilution", "strain": "H37RV", "time": "21 days", "MIC": "2 µg/mL"}
{"Structure (SMILES)": "Cc1c(Cc2cccc(Cl)c2)c(=O)n2c([nH]c3ccccc32)c1C#N", "method": "broth dilution", "strain": "H37RV", "MIC": "> 128 µg/mL"}
{"Structure (SMILES)": "CCOC(=O)c1nnn(-c2cccc(NC(=O)Nc3ccc(Cl)c(Cl)c3)c2)c1C", "strain": "ATCC27294 H37RV", "time": "7 days", "MIC": "16 µg/mL"}
{"Structure (SMILES)": "O=C1C(=NNc2nc(-c3ccccc3)cs2)C(N=Cc2cccc(Cl)c2)=NN1c1ccccc1", "method": "resazurin", "strain": "H37RV", "MIC": "6.25 µg/mL"}
{"Structure (SMILES)": "C[C@@H](O)[C@H]1C(=O)N2C(C(=O)O)=C(SCCN=CN)C[C@H]12", "method": "resazurin", "strain": "H37RA", "time": "14 days", "MIC": "16 µg/mL"}
{"Structure (SMILES)": "O=C1C(Cl)=C(Cl)C(=O)c2ccccc21", "strain": "H37RV", "time": "14 days", "MIC": "10 µg/mL"}
{"Structure (SMILES)": "CO[C@@H]1[C@@H](OC(N)=O)[C@@H](O)[C@H](Oc2ccc3c(O)c(NC(=O)c4ccc(O)c(CC=C(C)C)c4)c(=O)oc3c2C)OC1(C)C", "method": "resazurin", "strain": "H37RA", "time": "14 days", "MIC": "8 µg/mL"}
{"Structure (SMILES)": "COC(=O)c1cc(-c2cccc(NC(=S)Nc3ccc(C)cc3)c2)on1", "strain": "ATCC27294 H37RV", "time": "7 days", "MIC": "2 µg/mL"}
{"Structure (SMILES)": "NNC(=O)c1ccncc1", "method": "broth dilution", "strain": "H37RV", "time": "21 days", "MIC": "0.25 µg/mL"}
{"Structure (SMILES)": "CO/N=C(\\C(=O)N[C@@H]1C(=O)N2C(C(=O)O)=C(COC(C)=O)CS[C@H]12)c1csc(N)n1", "method": "resazurin", "strain": "H37RA", "time": "14 days", "MIC": "16 µg/mL"}
